Screens (PubChem)
ROMK primary: human ROMK K+ channel modulation, primary screen; P48048; Tet-inducible ROMK, thallium flux fluorescence; actives lie on both sides; B-score at 10 µM; 130,000 compounds, 2% hits; AID 1918;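 active means signal ratio slope over the read window, or its plate-corrected B-score, at least 3 SD from the plate mean, either direction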;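 further: B-score of the F/F0 ratio slope over 7 to 12 s after thallium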
ABCB1 block: inhibitors of human ABCB1 transporter, ABCG2 counter-screen | P08183 | CCRF-Adr cells, JC-1 efflux, flow cytometry | inhibition, % at 6.6 µM | 190,000 compounds, 0.067% hits; in the data active means inhibition above about 40%;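 further: higher value means more JC-1 retained so stronger ABCB1 efflux block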
ABCG2 block: inhibitors of human ABCG2 transporter, ABCB1 counter-screen. 190,000 compounds, 0.1% hits. Q9UNQ0. IgMXP3 cells, JC-1 efflux, flow cytometry. AID 1325. inhibition, % at 6.6 µM;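 active means inhibition above 80%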
Target sequence (Q9UNQ0 whole entry, looked up): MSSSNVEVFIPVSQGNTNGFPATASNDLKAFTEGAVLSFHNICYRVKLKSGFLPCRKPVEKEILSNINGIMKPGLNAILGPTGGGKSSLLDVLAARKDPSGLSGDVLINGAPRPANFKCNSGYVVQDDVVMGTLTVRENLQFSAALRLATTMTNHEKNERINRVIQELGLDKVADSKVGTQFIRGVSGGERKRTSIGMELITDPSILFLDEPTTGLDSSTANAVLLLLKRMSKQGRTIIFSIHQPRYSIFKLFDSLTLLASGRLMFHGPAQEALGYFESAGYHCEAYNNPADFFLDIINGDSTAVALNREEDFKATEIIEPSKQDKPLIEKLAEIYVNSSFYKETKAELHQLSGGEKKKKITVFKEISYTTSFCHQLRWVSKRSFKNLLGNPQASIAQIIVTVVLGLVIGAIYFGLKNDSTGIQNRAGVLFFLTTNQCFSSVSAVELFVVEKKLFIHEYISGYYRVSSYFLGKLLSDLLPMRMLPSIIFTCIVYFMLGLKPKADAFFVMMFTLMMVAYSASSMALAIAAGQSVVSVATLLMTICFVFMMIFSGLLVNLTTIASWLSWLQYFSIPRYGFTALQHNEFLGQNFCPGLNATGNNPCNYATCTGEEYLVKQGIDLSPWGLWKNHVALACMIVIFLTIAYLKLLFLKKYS
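material = IgMXP3 (ABCG2) plus far-red-tagged CCRF-Adr (ABCB1) cells | amount = 3 million cells/mL, equal mix of both lines | also added = JC-1 transporter substrate | dosing = one concentration, 6.6 µM final | schedule = 10 min at 25 °C | measured by = flow cytometric JC-1 green MFI at 530 nm | read-out basis = percent efflux inhibition, scaled nicardipine 100% to DMSO 0%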
Ins promoter up: MIN6 insulin promoter up-regulation. AID 1625. z-score at 5 µM. 190,000 compounds, 0.3% hits. MIN6 insulin promoter-GFP reporter, high-content imaging; hits give high values;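 active means z-score above 3 at 5 µM with at least 500 cells counted in the well; inconclusive means wells under 500 cells, flagged as cytotoxic or low count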
Autophagy mod: alters autophagy in cells | MEF GFP-LC3 puncta imaging; test concentration mostly 10 µM | AID 463193 | 190,000 compounds, 0.98% hits | calls only at 10 µM (by protocol);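 active means percentage of spot-positive cells more than 3 SD above its plate mean, without a fluorescence outlier flag or 80% toxicity; inconclusive means no clear call, values can overlap the other calls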
SDO1 yeast rescue: restores growth of sdo1-depleted yeast | z-score at 10 µM | 140,000 compounds, 0.21% hits | S. cerevisiae sdo1-depleted JHY4D growth rescue, OD600 30 h; hits give high values; pdr5 snq2 efflux-pump mutant strain;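 active means z-score above 3 at both the 24 hr and the 30 hr optical density reads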
ROMK hit retest: confirmation of human ROMK potassium channel modulators. shares compounds with ROMK primary. ROMK thallium flux, fluorescence ratio; hits give low values. normalized thallium flux (F/F0 slope) at 10 µM. 3,000 compounds, 54% hits;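 active means Flux at 10 µM at least 3 SD below or above vehicle control mean in one or both replicates; inconclusive means no clear call, values can overlap the other calls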
Hits are given with their value; . = inactive; ? = inconclusive; / = no result given; + = active, no number; ! = a repeat was not active. The list is not random: actives were taken first. Their share in the collection is about 2.3%.

SMILES | ROMK primary | ABCB1 block | ABCG2 block | Ins promoter up | Autophagy mod | SDO1 yeast rescue | ROMK hit retest
COc1cc(NC(C)=O)c2ncccc2c1[N+](=O)[O-] | -4.7 | / | . | . | . | . | 0.046
COC(=O)c1cc(C)ccc1OCc1ccc([N+](=O)[O-])cc1 | -13 | / | / | . | / | / | ?
N#CC1=C(N)Oc2n[nH]c(-c3cccs3)c2C1c1ccco1 (stereo not drawn) | -3.47 | . | . | . | . | . | 0.053
CCCOc1ccc(C2C(C(=O)c3ccco3)=C(O)C(=O)N2CCN2CCOCC2)cc1OC (stereo not drawn) | . | . | . | . | . | . | /
Cc1ccc(-n2nc(C)c3c(C(=O)OCC(=O)N(C)C4CCS(=O)(=O)C4)cc(-c4ccccc4)nc32)cc1 (stereo not drawn) | . | . | . | . | . | . | /
CC(=O)OC1CC[C@@]2(C)C(CCC3C2CC(=O)[C@@]2(C)C3CC3CC(C)=CC(=O)C32)C1 (stereo partly drawn) | . | / | / | . | / | / | /
COc1ccc2c(c1)[nH]c1c(N3CCSCC3)ncnc12 | / | / | / | . | / | / | ?
Cn1nc(C(F)(F)F)c(C#N)c1N1CCN(c2ccccc2F)CC1 | . | . | . | . | . | . | /
C/C(CC(=O)Nc1cccnc1)=N\NC(=O)C(=O)NC(C)C | / | / | / | . | / | / | /
Cc1c(Nc2cc(Cl)c3nonc3c2[N+](=O)[O-])c(=O)n(-c2ccccc2)n1C | -4.38 | . | . | . | + | / | 0.0398
Fc1ccc(NC(=S)Nc2ccccc2N2CCOCC2)cc1Cl | . | . | . | . | . | / | /
N#Cc1c(NCc2ccccc2)ccnc1NCc1cccnc1 | / | . | . | . | . | . | .
Cc1cc(=O)oc2c(C(=O)/C=C/c3ccccc3)c(O)ccc12 | / | . | . | . | . | . | /
CCCCCCCOC(=O)C[N+](C)(C)CCOC1CC2CCC1(C)C2(C)C (stereo not drawn) | / | . | . | ? | . | . | 0.043
N#Cc1ccccc1NC(=O)CSc1nnc(-c2ccncc2)o1 | . | . | . | . | . | / | /
O=S(=O)(Nc1cc(Sc2ncn[nH]2)c(O)c2ccccc12)c1ccccc1 | -4.34 | . | . | ? | . | / | 0.0464
Cc1ccc(CSCc2ccc(C(=O)NCCCN3CCOCC3)o2)cc1 | . | . | . | . | . | / | /
NC(=O)CC(NC(=O)Cc1ccc(Br)cc1)c1ccc(N2CCC(Cc3ccccc3)CC2)c([N+](=O)[O-])c1 (stereo not drawn) | / | / | / | . | / | / | /
CC(C)Cc1nc(N2CCN(C(=O)c3ccco3)CC2)c(C#N)c2c1CCC2 | . | . | . | . | . | . | 0.067
CC(C)c1nnc(NC(=O)c2ccc3c(c2)OCO3)s1 | . | . | . | . | . | / | /
CCCN1CCN(C(c2cc3cc(OCC)ccc3[nH]c2=O)c2nnnn2C2CCCCC2)CC1 (stereo not drawn) | . | . | . | . | . | . | /
CS(=O)(=O)Nc1ccc2c(c1)C(=O)OC2 | / | . | . | . | . | . | /
Nc1nc(Nc2ccccc2)sc1C(=O)c1ccccc1 | / | / | / | . | / | / | ?
Cc1cccc2sc(N(CCCN(C)C)C(=O)CCc3ccccc3)nc12 | -2.09 | . | . | . | . | . | 0.0638
CN1C(=O)C2(OCC(COc3ccc(Cl)cc3)O2)c2ccccc21 (stereo not drawn) | / | . | . | . | . | . | .
SMILES | ROMK primary | ABCB1 block | ABCG2 block | Ins promoter up | Autophagy mod | SDO1 yeast rescue | ROMK hit retest
COc1ccc(CN2CCN(CC(O)Cn3c4ccccc4c4ccccc43)CC2)cc1 (stereo not drawn) | -3.57 | . | . | . | . | . | 0.0601
c1ccc2c(c1)CCN(c1ncnc3c1[nH]c1ccccc13)C2 | -2.92 | . | . | ? | / | . | 0.0601
O=C(O)c1cccc(NC(=S)NC(=O)c2ccc(-c3ccc(Cl)cc3)o2)c1 | 2.13 | . | . | . | . | / | .
Cc1ccc(-n2c(C)cc(C)c(C#N)c2=O)cc1C | . | . | . | . | . | / | /
Cc1cc(C)cc(C(=O)OCC(=O)NCc2cccs2)c1 | . | . | . | . | . | . | /
CN(C(=O)c1cccc(C#N)c1)c1nnc(-c2ccncc2)s1 | . | . | . | . | . | . | /
C/C=C/C(=O)OCC(=O)Nc1cccc(S(=O)(=O)NC2=NCCCCC2)c1 | . | . | . | . | . | / | /
CCCCOC(=O)C1CCC[C@@H](C)N1 (stereo partly drawn) | / | . | . | . | . | . | .
O=C(c1nnsc1S(=O)c1ccc(Cl)cc1)N1CCOCC1 (stereo not drawn) | -6.3 | . | . | . | . | / | 0.052
COc1ccc(C(=O)/C=C/Nc2ccc([N+](=O)[O-])cc2C)cc1OC | / | . | . | . | . | . | /
CCOc1ccc(C2C(C(=O)c3ccc(C)o3)=C(O)C(=O)N2CCN2CCOCC2)cc1OC (stereo not drawn) | 1.8 | . | . | . | . | . | .
CCCCCNC(=O)C(C)NS(=O)(=O)c1ccc(OC)cc1 (stereo not drawn) | / | . | . | . | . | . | /
COC(=O)[C@@]1(Cc2ccccc2)[C@@H]2C(=CC(=O)[C@H]2CC(=O)C(=O)N(C)C)CN1C(=O)c1ccccc1 | -4.6 | . | . | . | . | . | 0.0492
CCOC(=O)Cn1cc(/C=N/N2C(=O)C3C4C=CC(C4)C3C2=O)c2ccccc21 (stereo not drawn) | . | . | . | . | . | / | /
Cc1ccc(NC(=O)CN2C(=O)NC(Cc3ccccc3)C2=O)c(Br)c1 (stereo not drawn) | . | . | . | . | . | / | /
Cc1ccc(-n2ncc(C(=O)Nc3cc(Cl)ccc3Cl)c2C2CCNCC2)cc1 | -6.24 | . | . | . | + | / | 0.0579
CCC(C)N1C(=O)CCC1C(=O)O (stereo not drawn) | -8.22 | . | . | . | . | . | .
Cc1ccc(OCCNC(=O)C(=O)NCc2ccco2)cc1 | 3 | . | . | . | . | / | 0.1
COCCNc1nc2sc3c(c2c(=O)n1Cc1ccco1)CCCCC3 | / | . | . | . | . | . | /
Cc1cccc(-n2nc(C(=O)c3ccco3)cc(-c3nc4ccccc4[nH]3)c2=N)c1 | . | . | . | . | . | . | /
CN1CCC2(CC1)C1CN(C)CC=C1C(C#N)=C(N)C2(C#N)C#N (stereo not drawn) | -3.4! | . | . | . | . | . | 0.057
COc1ccc(C(=O)n2nc(C)cc2Nc2ccccc2)cc1 | 1.75 | . | . | . | . | . | ?
Cc1cc2cc(CN(CCN(C)C)C(=S)NCc3ccco3)c(=O)[nH]c2cc1C | -3.71 | . | . | . | . | / | 0.0594
Cc1ccc(C)c2[nH]c(=O)c(CN(CC3CCCO3)C(=S)NCc3ccco3)cc12 (stereo not drawn) | -3.5 | / | / | . | / | / | ?
Cc1ccc(C(=O)NNC2=Nc3cccc4cccc2c34)cc1 | / | . | . | . | . | . | /
SMILES | ROMK primary | ABCB1 block | ABCG2 block | Ins promoter up | Autophagy mod | SDO1 yeast rescue | ROMK hit retest
O=C(NCc1csc2ccccc12)Nc1cc(Cl)cc(Cl)c1 | . | / | / | . | / | / | /
O=C(CCn1nc(-c2ccc(Cl)cc2)c2ccccc2c1=O)Nc1cccnc1 | . | . | . | . | . | / | /
N#Cc1c(-c2ccc(F)cc2)ccnc1N1CCOCC1 | . | . | . | . | . | / | /
COc1ccc(CCNc2oc(COc3ccccc3F)nc2C#N)cc1OC | . | . | . | / | . | . | /
COc1ccc(NC(=S)NCCCCCC(=O)C[N+](=O)[O-])cc1 | 1.1 | . | . | . | . | / | .
C=CCN1C(c2ccc(Br)cc2)=CS/C1=C(/C#N)c1nnc(N2CCOCC2)n1-c1ccccc1 | -3.93 | . | . | . | . | . | 0.0566
CCN(CC)S(=O)(=O)c1ccc(N2CCOCC2)c(NC(=O)c2ccccc2)c1 | . | . | . | . | . | . | /
COc1ccc(NS(=O)(=O)c2ccc(SC)cc2)cc1 | / | . | . | . | . | . | /
O=C1C2C(c3cccc(/C=C/c4ccccc4)c3)CC=CC2C(c2ccc(C(F)(F)F)cc2)N1Cc1ccccc1 (stereo not drawn) | / | / | / | / | / | / | .
